Converted amounts (≈) assume the structure as drawn.
Columns and labels:
Type in all cases: functional
Klebsiella pneumoniae [1] = assay: Antimicrobial activity against Klebsiella pneumoniae isolate KpBEL expressing beta-lactamase OXA-48 by Etest method
Method in brief: (§1)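 MICs of β-lactams read from Etest strips. The test organisms are carbapenem-resistant, OXA-48-positive clinical Enterobacteriaceae isolates recovered from Turkey, Lebanon, Egypt, France and Belgium.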

Escherichia coli [2] = assay: Antimicrobial activity against Escherichia coli isolate J53 harboring p3A containing beta-lactamase OXA-48 located within transposon Tn1999 by Etest method
Method in brief: (§2)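 β-Lactam MICs read with Etest strips. Strains are E. coli J53 recipient and J53 transconjugants carrying OXA-48-positive plasmids recovered from clinical enterobacterial isolates.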

Providencia rettgeri = assay: Antimicrobial activity against Providencia rettgeri isolate expressing beta-lactamase OXA-48 and TEM-101 by Etest method
Citrobacter freundii = assay: Antimicrobial activity against Citrobacter freundii isolate expressing beta-lactamase OXA-48 by Etest method
Escherichia coli [3] = assay: Antimicrobial activity against Escherichia coli isolate J53 harboring pCF containing beta-lactamase OXA-48 located within transposon Tn1999 by Etest method; method in brief: as §2
Klebsiella pneumoniae [4] = assay: Antimicrobial activity against Klebsiella pneumoniae isolate KpL expressing beta-lactamase OXA-48 by Etest method
Klebsiella pneumoniae [5] = assay: Antimicrobial activity against Klebsiella pneumoniae isolate KpI-1 expressing beta-lactamase OXA-48 and CTX-M-15 by Etest method
Escherichia coli [6] = assay: Antimicrobial activity against Escherichia coli isolate TOP10 by Etest method
Method in brief: (§3)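 β-Lactam MICs read with Etest strips. Strains are E. coli TOP10 host and TOP10 transformants made with plasmid DNA extract when conjugation failed. Transformants were selected on LB agar with ticarcillin 50 μg/ml.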

Klebsiella pneumoniae [7] = assay: Antimicrobial activity against Klebsiella pneumoniae isolate Kp5A expressing beta-lactamase OXA-48 and SHV-5 by Etest method
Escherichia coli [8] = assay: Antimicrobial activity against Escherichia coli isolate J53 harboring pI-2 containing beta-lactamase OXA-48 located within transposon Tn1999.2 by Etest method; method in brief: as §2
Escherichia coli [9] = assay: Antimicrobial activity against Escherichia coli isolate A expressing beta-lactamase OXA-48 and TEM-150 by Etest method
Escherichia coli [10] = assay: Antimicrobial activity against Escherichia coli isolate J53 harboring pI-1 containing beta-lactamase OXA-48 located within transposon Tn1999.2 by Etest method; method in brief: as §2
Enterobacter cloacae [11] = assay: Antimicrobial activity against Enterobacter cloacae isolate 1 expressing beta-lactamase OXA-48 and SHV-5 by Etest method
Escherichia coli [12] = assay: Antimicrobial activity against Escherichia coli isolate J53 harboring p6A containing beta-lactamase OXA-48 located within transposon Tn1999 by Etest method; method in brief: as §2
Klebsiella pneumoniae [13] = assay: Antimicrobial activity against Klebsiella pneumoniae isolate Kp6A expressing beta-lactamase OXA-48 and TEM-150 by Etest method
Escherichia coli [14] = assay: Antimicrobial activity against Escherichia coli isolate J53 harboring pE containing beta-lactamase OXA-48 located within transposon Tn1999.2 by Etest method; method in brief: as §2
Escherichia coli [15] = assay: Antimicrobial activity against Escherichia coli isolate J53 harboring pA-1 containing beta-lactamase OXA-48 located within transposon Tn1999 by Etest method; method in brief: as §2
Escherichia coli [16] = assay: Antimicrobial activity against Escherichia coli isolate J53 harboring pEnc2 containing beta-lactamase OXA-48 located within transposon Tn1999 by Etest method; method in brief: as §2
Klebsiella pneumoniae [17] = assay: Antimicrobial activity against Klebsiella pneumoniae isolate Kp11978 expressing beta-lactamase OXA-48, SHV-2a and TEM-1 by Etest method
Escherichia coli [18] = assay: Antimicrobial activity against Escherichia coli isolate J53 harboring p7A containing beta-lactamase OXA-48 located within transposon Tn1999 by Etest method; method in brief: as §2
Escherichia coli [19] = assay: Antimicrobial activity against Escherichia coli isolate J53 harboring pBEL containing beta-lactamase OXA-48 located within transposon Tn1999.2 by Etest method; method in brief: as §2
Escherichia coli [20] = assay: Antimicrobial activity against Escherichia coli isolate TOP10 harboring pBIC containing beta-lactamase OXA-48 located within transposon Tn1999.2 by Etest method; method in brief: as §3
Escherichia coli [21] = assay: Antimicrobial activity against Escherichia coli isolate J53 harboring pEnc1 containing beta-lactamase OXA-48 located within transposon Tn1999 by Etest method; method in brief: as §2
Klebsiella pneumoniae [22] = assay: Antimicrobial activity against Klebsiella pneumoniae isolate KpE expressing beta-lactamase OXA-48 and CTX-M-15 by Etest method
Klebsiella pneumoniae [23] = assay: Antimicrobial activity against Klebsiella pneumoniae isolate KpB expressing OXA-48 and CTX-M-15 by Etest method
Escherichia coli [24] = assay: Antimicrobial activity against Escherichia coli isolate J53 by Etest method; method in brief: as §2
Escherichia coli [25] = assay: Antimicrobial activity against Escherichia coli isolate J53 harboring p5A containing beta-lactamase OXA-48 located within transposon Tn1999 by Etest method; method in brief: as §2
Klebsiella pneumoniae [26] = assay: Antimicrobial activity against Klebsiella pneumoniae isolate Kp3A expressing beta-lactamase OXA-48 by Etest method; method in brief: as §1
Escherichia coli [27] = assay: Antimicrobial activity against Escherichia coli isolate J53 harboring pBb containing beta-lactamase OXA-48 located within transposon Tn1999.2 by Etest method; method in brief: as §2
Enterobacter cloacae [28] = assay: Antimicrobial activity against Enterobacter cloacae isolate 2 expressing beta-lactamase OXA-48 and SHV-5 by Etest method
Escherichia coli [29] = assay: Antimicrobial activity against Escherichia coli isolate J53 harboring pEcA containing beta-lactamase OXA-48 located within transposon Tn1999.2 by Etest method; method in brief: as §2
Klebsiella pneumoniae [30] = assay: Antimicrobial activity against Klebsiella pneumoniae isolate Kp7A expressing beta-lactamase OXA-48 by Etest method; method in brief: as §1
Klebsiella pneumoniae [31] = assay: Antimicrobial activity against Klebsiella pneumoniae isolate KpI-2 expressing beta-lactamase OXA-48 and CTX-M-15 by Etest method
Klebsiella pneumoniae [32] = assay: Antimicrobial activity against Klebsiella pneumoniae isolate KpBIC expressing beta-lactamase OXA-48 by Etest method; method in brief: as §1
Klebsiella pneumoniae [33] = assay: Antimicrobial activity against Klebsiella pneumoniae isolate Kp4A expressing beta-lactamase OXA-48 and CTX-M-15 by Etest method
Escherichia coli [34] = assay: Antimicrobial activity against Escherichia coli isolate TOP10 harboring pPR containing beta-lactamase and TEM-101 by Etest method; method in brief: as §3
Escherichia coli [35] = assay: Antimicrobial activity against Escherichia coli isolate J53 harboring pL containing beta-lactamase OXA-48 located within transposon Tn1999.2 by Etest method; method in brief: as §2
Escherichia coli [36] = assay: Antimicrobial activity against Escherichia coli isolate J53 harboring p4A containing beta-lactamase OXA-48 located within transposon Tn1999 by Etest method; method in brief: as §2

Row | SMILES | MIC (Klebsiella pneumoniae [1]) | MIC (Escherichia coli [2]) | MIC (Providencia rettgeri) | MIC (Citrobacter freundii) | MIC (Escherichia coli [3]) | MIC (Klebsiella pneumoniae [4]) | MIC (Klebsiella pneumoniae [5]) | MIC (Klebsiella pneumoniae [7]) | MIC (Escherichia coli [8]) | MIC (Escherichia coli [9]) | MIC (Escherichia coli [10]) | MIC (Enterobacter cloacae [11]) | MIC (Escherichia coli [12]) | MIC (Klebsiella pneumoniae [13]) | MIC (Escherichia coli [14]) | MIC (Escherichia coli [15]) | MIC (Escherichia coli [16]) | MIC (Klebsiella pneumoniae [17]) | MIC (Escherichia coli [18]) | MIC (Escherichia coli [19]) | further results
1 | CO[C@@]1(NC(=O)Cc2cccs2)C(=O)N2C(C(=O)O)=C(COC(N)=O)CS[C@@H]21 [CEFOXITIN] | 2 µg/mL (≈ 4.68 µM) | 2 µg/mL (≈ 4.68 µM) | 128 µg/mL (≈ 299 µM) | 128 µg/mL (≈ 299 µM) | 2 µg/mL (≈ 4.68 µM) | 8 µg/mL (≈ 18.7 µM) | 128 µg/mL (≈ 299 µM) | 128 µg/mL (≈ 299 µM) | 2 µg/mL (≈ 4.68 µM) | 128 µg/mL (≈ 299 µM) | 2 µg/mL (≈ 4.68 µM) | > 512 µg/mL | 2 µg/mL (≈ 4.68 µM) | 128 µg/mL (≈ 299 µM) | 2 µg/mL (≈ 4.68 µM) | 2 µg/mL (≈ 4.68 µM) | 2 µg/mL (≈ 4.68 µM) | 128 µg/mL (≈ 299 µM) | 2 µg/mL (≈ 4.68 µM) | 2 µg/mL (≈ 4.68 µM) | MIC (Escherichia coli [6]): 4 µg/mL (≈ 9.36 µM); MIC (Escherichia coli [20]): 2 µg/mL (≈ 4.68 µM); MIC (Escherichia coli [21]): 2 µg/mL (≈ 4.68 µM); MIC (Klebsiella pneumoniae [22]): 128 µg/mL (≈ 299 µM); MIC (Klebsiella pneumoniae [23]): 128 µg/mL (≈ 299 µM); MIC (Escherichia coli [24]): 2 µg/mL (≈ 4.68 µM); MIC (Escherichia coli [25]): 2 µg/mL (≈ 4.68 µM); MIC (Klebsiella pneumoniae [26]): 2 µg/mL (≈ 4.68 µM); MIC (Escherichia coli [27]): 4 µg/mL (≈ 9.36 µM); MIC (Enterobacter cloacae [28]): 512 µg/mL (≈ 1200 µM); MIC (Escherichia coli [29]): 2 µg/mL (≈ 4.68 µM); MIC (Klebsiella pneumoniae [30]): 128 µg/mL (≈ 299 µM); MIC (Klebsiella pneumoniae [31]): 128 µg/mL (≈ 299 µM); MIC (Klebsiella pneumoniae [32]): 128 µg/mL (≈ 299 µM); MIC (Klebsiella pneumoniae [33]): 128 µg/mL (≈ 299 µM); MIC (Escherichia coli [34]): 4 µg/mL (≈ 9.36 µM); MIC (Escherichia coli [35]): 2 µg/mL (≈ 4.68 µM); MIC (Escherichia coli [36]): 2 µg/mL (≈ 4.68 µM)
2 | CO/N=C(\C(=O)N[C@@H]1C(=O)N2C(C(=O)O)=C(COC(C)=O)CS[C@H]12)c1csc(N)n1 [CEFOTAXIME] | 0.12 µg/mL (≈ 0.263 µM) | 0.5 µg/mL (≈ 1.1 µM) | 64 µg/mL (≈ 141 µM) | 64 µg/mL (≈ 141 µM) | 0.12 µg/mL (≈ 0.263 µM) | 1.5 µg/mL (≈ 3.29 µM) | 64 µg/mL (≈ 141 µM) | 64 µg/mL (≈ 141 µM) | 0.12 µg/mL (≈ 0.263 µM) | 64 µg/mL (≈ 141 µM) | 0.12 µg/mL (≈ 0.263 µM) | > 512 µg/mL | 0.12 µg/mL (≈ 0.263 µM) | 64 µg/mL (≈ 141 µM) | 0.12 µg/mL (≈ 0.263 µM) | 0.06 µg/mL (≈ 0.132 µM) | 0.25 µg/mL (≈ 0.549 µM) | 64 µg/mL (≈ 141 µM) | 0.5 µg/mL (≈ 1.1 µM) | 0.12 µg/mL (≈ 0.263 µM) | MIC (Escherichia coli [6]): 0.06 µg/mL (≈ 0.132 µM); MIC (Escherichia coli [20]): 0.5 µg/mL (≈ 1.1 µM); MIC (Escherichia coli [21]): 0.25 µg/mL (≈ 0.549 µM); MIC (Klebsiella pneumoniae [22]): 64 µg/mL (≈ 141 µM); MIC (Klebsiella pneumoniae [23]): > 512 µg/mL; MIC (Escherichia coli [24]): 0.06 µg/mL (≈ 0.132 µM); MIC (Escherichia coli [25]): 0.12 µg/mL (≈ 0.263 µM); MIC (Klebsiella pneumoniae [26]): 1 µg/mL (≈ 2.2 µM); MIC (Escherichia coli [27]): 0.5 µg/mL (≈ 1.1 µM); MIC (Enterobacter cloacae [28]): 512 µg/mL (≈ 1120 µM); MIC (Escherichia coli [29]): 0.12 µg/mL (≈ 0.263 µM); MIC (Klebsiella pneumoniae [30]): 0.5 µg/mL (≈ 1.1 µM); MIC (Klebsiella pneumoniae [31]): 64 µg/mL (≈ 141 µM); MIC (Klebsiella pneumoniae [32]): 0.5 µg/mL (≈ 1.1 µM); MIC (Klebsiella pneumoniae [33]): 64 µg/mL (≈ 141 µM); MIC (Escherichia coli [34]): 32 µg/mL (≈ 70.3 µM); MIC (Escherichia coli [35]): 0.25 µg/mL (≈ 0.549 µM); MIC (Escherichia coli [36]): 0.12 µg/mL (≈ 0.263 µM)
3 | C[C@@H](O)[C@H]1C(=O)N2C(C(=O)O)=C(SCCNC=N)C[C@H]12 [IMIPENEM ANHYDROUS] | 0.75 µg/mL (≈ 2.51 µM) | 0.75 µg/mL (≈ 2.51 µM) | > 32 µg/mL | > 32 µg/mL | 0.75 µg/mL (≈ 2.51 µM) | > 16 µg/mL | 24 µg/mL (≈ 80.2 µM) | > 32 µg/mL | 0.5 µg/mL (≈ 1.67 µM) | 24 µg/mL (≈ 80.2 µM) | 0.5 µg/mL (≈ 1.67 µM) | 0.5 µg/mL (≈ 1.67 µM) | 0.38 µg/mL (≈ 1.27 µM) | > 32 µg/mL | 2 µg/mL (≈ 6.68 µM) | 2 µg/mL (≈ 6.68 µM) | 0.75 µg/mL (≈ 2.51 µM) | 64 µg/mL (≈ 214 µM) | 0.75 µg/mL (≈ 2.51 µM) | 0.75 µg/mL (≈ 2.51 µM) | MIC (Escherichia coli [20]): 0.5 µg/mL (≈ 1.67 µM); MIC (Escherichia coli [21]): 0.5 µg/mL (≈ 1.67 µM); MIC (Klebsiella pneumoniae [22]): 2 µg/mL (≈ 6.68 µM); MIC (Klebsiella pneumoniae [23]): 16 µg/mL (≈ 53.4 µM); MIC (Escherichia coli [25]): 0.38 µg/mL (≈ 1.27 µM); MIC (Klebsiella pneumoniae [26]): > 32 µg/mL; MIC (Escherichia coli [27]): 0.5 µg/mL (≈ 1.67 µM); MIC (Enterobacter cloacae [28]): 0.75 µg/mL (≈ 2.51 µM); MIC (Escherichia coli [29]): 0.75 µg/mL (≈ 2.51 µM); MIC (Klebsiella pneumoniae [30]): > 32 µg/mL; MIC (Klebsiella pneumoniae [31]): 24 µg/mL (≈ 80.2 µM); MIC (Klebsiella pneumoniae [32]): 0.5 µg/mL (≈ 1.67 µM); MIC (Klebsiella pneumoniae [33]): > 32 µg/mL; MIC (Escherichia coli [35]): 4 µg/mL (≈ 13.4 µM); MIC (Escherichia coli [36]): 0.38 µg/mL (≈ 1.27 µM)
